Experimental data from different studies.
Target: Tyrosine-protein kinase CSK (CSK, Homo sapiens, UniProt P41240)

CC(C)(C)c1cc(C=C(C#N)C#N)cc(Br)c1O  remaining activity (enzyme activity; inhibitor; 0.5 µM): 106%
N#CC1(c2ccccn2)CCN(Cc2cc(C(=O)O)c(=O)n3ccccc23)CC1  remaining binding (cell-free assay; competition with immobilised ligand; 1 µM): 100%
Cn1cc(-c2cccc(N3CCc4c(sc5c4CC(C)(C)C5)C3=O)c2CO)cc(Nc2ccncn2)c1=O  inhibition (enzyme activity; inhibitor; 1 µM): 4%
O=C(NCc1ncc(C(F)(F)F)cc1Cl)c1ccc2c(c1)C1(CCS(=O)(=O)CC1)[C@@H](C1CC1)N2S(=O)(=O)c1ccc(F)cc1  remaining binding (cell-free assay; competition with immobilised ligand; 1 µM): 96%
Cn1cc(-c2cc(F)cc(N3CCn4c(cc5c4CCCC5)C3=O)c2CO)cc(Nc2ccc(N3CCN(C4COC4)CC3)cn2)c1=O  inhibition (enzyme activity; inhibitor; 0.1 µM): 12%
Cc1nn(C)cc1-c1nc2c(N3CCN(Cc4ccc(Cl)cc4)CC3)c(Cl)cnc2[nH]1  remaining binding (binding; competition with immobilised ligand; 1 µM): 100%
Nc1ncc(-c2nc(N3CCOCC3)nc(N3CCOCC3)n2)c(C(F)F)n1  remaining binding (binding; competition with immobilised ligand; 10 µM): 73%
COc1ncccc1-c1cnn2ccc(N3CCN(C(=O)OC(C)C)CC3)nc12  remaining binding (binding; competition with immobilised ligand; 1 µM): 100%
O=c1[nH]c2ccccc2n1C1CCN(Cc2ccc(-c3[nH]c4cc5ncnc5cc4nc3-c3ccccc3)cc2)CC1  remaining activity (enzyme activity; 0.5 µM): 101%
